From PubChem
TNF necrop inh – inhibitors of TNF-alpha induced necroptosis in Jurkat FADD-/- cells. actives 0.068% (n = 220,000). activation (protection from cell death), % at 10 µM. AID 463075. Jurkat FADD-/- TNF necroptosis rescue, ATP luminescence, 24 h; 0 = TNF only, 100 = no-TNF cells;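 active = activation, meaning protection from cell death, of at least 50% relative to plate controls; inactive = activation below 50%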;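 note: necroptosis triggered by 40 ng/mL TNF-alpha added together with compound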
Dynein cargo inh – dynein cargo transport inhibition. z-score, hits read low. AID 1381. 3617.4 mouse cells, GR-EGFP nuclear translocation imaging; test concentration mostly 20 µM; stimulated with dexamethasone, 1 µM; stronger effect = lower value. actives 0.47% (n = 220,000);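 active = plate z-score of nuclear minus cytoplasmic receptor signal below a set negative limit, without overly bright fluorescence or cell loss, cut at about -3.5 in these data, passing the limit was not always enough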;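 note: z-score of nuclear minus cytoplasmic ring GR-EGFP intensity difference per well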
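Also added: dexamethasone, 1.0 µM final. Medium: tet-free, stripped-serum medium. Detection: fixed, Hoechst-stained cells imaged at 10x for EGFP. Read-out: nuclear-to-cytoplasmic GR-EGFP distribution per well. Times: induction 48 h, compound 1 h, agonist 30 min.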
zVAD death inh – L929 zVAD cell death inhibition; L929 zVAD necroptosis rescue, ATP luminescence, 24 h; with zVAD 60 µM; viability rescue, % at 10 µM; actives 0.38% (n = 220,000); AID 1377;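 active = activation, scaled between plate controls, above about 75%, limit read from the data; inactive = activation under that limit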;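 note: 0% = zVAD with DMSO and 100% = DMSO alone without zVAD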
Autophagy HCS – autophagy modulation, high-content screen | MEF GFP-LC3 puncta imaging; test concentration mostly 10 µM | calls only at 10 µM (by protocol) | actives 0.98% (n = 190,000);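 active = percentage of spot-positive cells more than 3 SD above its plate mean, without a fluorescence outlier flag or 80% toxicity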;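 note: spot-positive cell cutoff set from DMSO-treated cells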
Mdm2 ligase inh – inhibitors of human Mdm2 E3 ubiquitin ligase; cell-based MDM2 ubiquitination luciferase reporter, 2 h; 0 = plate control, 100 = twice control, blank-subtracted; signal enhancement, % at 5 µM; actives 0.11% (n = 210,000);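 active = signal enhancement of 30% or more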;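 note: luminescence tracks abundance of the self-degrading MDM2-luciferase fusion protein; higher signal means inhibition of MDM2 E3 ligase activity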
Target sequence (Q00987 whole entry, looked up, the tested form may be a part): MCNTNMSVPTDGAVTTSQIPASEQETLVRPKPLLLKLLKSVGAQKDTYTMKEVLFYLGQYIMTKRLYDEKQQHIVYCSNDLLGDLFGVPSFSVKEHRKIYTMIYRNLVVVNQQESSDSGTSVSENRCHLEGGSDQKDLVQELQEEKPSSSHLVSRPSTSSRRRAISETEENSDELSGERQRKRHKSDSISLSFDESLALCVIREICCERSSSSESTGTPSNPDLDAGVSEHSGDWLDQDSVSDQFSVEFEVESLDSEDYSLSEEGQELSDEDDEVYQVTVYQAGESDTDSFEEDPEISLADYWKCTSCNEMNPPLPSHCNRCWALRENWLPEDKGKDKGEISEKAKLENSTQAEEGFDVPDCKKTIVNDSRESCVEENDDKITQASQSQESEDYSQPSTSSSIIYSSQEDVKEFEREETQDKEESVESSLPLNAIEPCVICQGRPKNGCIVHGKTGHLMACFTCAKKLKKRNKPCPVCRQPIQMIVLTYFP
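Material: Stable MDM2–luciferase fusion reporter cells | Amount: 2000 cells seeded into each well | Dosing: One concentration, 5 µM, with 0.2% DMSO | Incubation: 4 h cell settling then 2 h compound exposure, 37 °C | Measured by: Luciferase luminescence | Read-out basis: % enhancement relative to plate controls after blank subtraction | Benchmarks: Control and blank well means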
Starred values were filed as active, the others as inactive; i = inactive; . = no result shown; + = active, no number; ! = not active in a repeat. The list is not random: actives were taken first. Their share in the collection is about 1.8%.

SMILES | TNF necrop inh | Dynein cargo inh | zVAD death inh | Autophagy HCS | Mdm2 ligase inh
CCn1c(=O)cc(SCC(=O)NCc2ccco2)c2ccccc21 | -8 | -0.35 | 0 | + | 1
Cc1cc(-c2cc(N)n(-c3ccccc3)n2)c(C)n1C1CCCC1 | -3 | 3.3 | 0 | + | 24
COc1ccc(-c2oc3ncnc(NCCN4CCOCC4)c3c2-c2ccc(OC)cc2)cc1 | -8 | 0.83 | 20 | + | -12
CN(C)C=Nc1c(Br)cc(Br)c2nonc12 | -5 | -3.3 | 0 | + | -69
O=C(CCNS(=O)(=O)c1cccs1)N1CCCCCC1 | -2 | 3.6 | 0 | + | -22
Cc1nn(C)cc1C(=O)Nc1cc(Oc2ccc(Cl)cc2)cc([N+](=O)[O-])c1 | -1 | 0.23 | 0 | i | -7
CCCCNC(=O)c1ccc2c(c1)ncn2C1CCCC1 | 3 | 0.14 | 4 | i | -13
CCc1ccccc1NC(=O)C(CC)Sc1nc2cc3c(cc2c(=O)n1Cc1ccco1)OCO3 (stereo unspecified) | 1 | -0.14 | 0 | i | -7
O=C(NC(=S)Nc1nc2c(s1)CCCC2)c1ccc(C(=O)c2ccccc2)cc1 | 0 | -0.74 | 0 | i | -3
COC(=O)/C=C1\OC(c2ccccc2)=CC1=O | 0 | -0.62 | 2 | i | -2
O=C(CSc1nnc2ccccn12)N1CCc2ccccc21 | 1 | -0.62 | 1 | i | -5
CCOC(=O)Cn1c2ccc(OC)cc2c2nc3ccccc3nc21 | 1 | 0.72 | 0 | + | -15
Cc1ccc(/C=C2\C(=O)Nc3ccccc32)o1 | 0 | 0.29 | 78* | i | -14
O=C(N/N=C/c1cccc(O)c1)NC1CCCCC1 | 2 | -0.24 | 2 | i | -2
CN1CCN(S(=O)(=O)c2ccc(Cc3ccc(S(=O)(=O)N4CCN(C)CC4)cc3)cc2)CC1 | -3 | 3.3 | -1 | + | -5
Cc1cc(=O)n2[nH]c(N3C(=O)CCC3=O)nc2n1 | 1 | -0.056 | 0 | i | 30*
N=c1c2c(-c3ccccc3)c(-c3ccccc3)n(Cc3ccccc3)c2ncn1CCCn1ccnc1 | -12 | -1.3 | -1 | + | -15
CN(C)/N=C/c1c(O)ccc2ccccc12 | -1 | -0.15 | 1 | i | 6
COc1ccccc1-n1c(SCC(=O)c2ccc(O)cc2O)nc2cc([N+](=O)[O-])ccc21 | 2 | -0.71 | 1 | i | 6
CCOc1ccc(C(=O)N/N=C/c2cc(Cl)ccc2[N+](=O)[O-])cc1 | 1 | -0.38 | 0 | i | 7
O=C(Nc1ccc2c(c1)OCCO2)c1c(F)cccc1F | -1 | 0.26 | -2 | i | -13
Cc1nc(CNC(=O)c2ccccc2OC2CCN(S(C)(=O)=O)CC2)cs1 | 1 | 0.19 | 4 | i | 7
CC(C)CNC(=O)COc1ncnc2sccc12 | 2 | -0.96 | 5 | i | 0
Cc1ccc(NC(=O)N2CCCC2C(=O)NCC2CCCO2)cc1 (stereo unspecified) | 0 | 0.44 | 5 | i | 5
CCCCn1c(SCC(=O)Nc2cc(C(F)(F)F)ccc2Cl)nnc1C(CC)N(C)C (stereo unspecified) | 3 | -0.024 | 0 | + | -13
SMILES | TNF necrop inh | Dynein cargo inh | zVAD death inh | Autophagy HCS | Mdm2 ligase inh
FC(F)(F)c1cnc(-c2cnc(-c3ccccn3)nc2)c(Cl)c1 | -1 | 1.4 | 1 | i | -12
S=c1cnc2ccccc2[nH]1 | 1 | -0.96 | 2 | i | 1
COC(=O)c1ccc(NC(=O)Nc2ccc(F)cc2F)cc1 | 2 | -0.57 | 28 | + | -4
CCN(CCCNC(=O)COc1cc(=O)n(CC)c2ccccc12)Cc1ccccc1 | -2 | 0.23 | 33 | + | -3
CCn1c(=O)cc(SCC(=O)Nc2ccc(C)cn2)c2ccccc21 | 7 | -0.3 | 64 | + | -25
Cc1ccc(NC(=O)CSCc2ccc(F)cc2)cc1 | 53* | -0.12 | 0 | i | 21
CCN1CCN(c2cc(C)c3cc(NC(=O)c4ccc(Br)o4)ccc3n2)CC1 | -3 | -0.32 | 36 | + | -26
CCC(C)(C)n1nnnc1C(C(C)C)N1CCSCC1 (stereo unspecified) | 0 | 1.2 | 0 | + | -13
CC(C)(C)C1C/C(=C/c2ccccn2)C(=O)/C(=C/c2ccccn2)C1 (stereo unspecified) | 15 | -4.9* | 35 | i | -6
Cc1ccccc1C(=O)O/N=C(\N)c1ccncc1 | 0 | -0.52 | 0 | i | -15
COc1ccc(C2C(C(=O)N3CCN(C)CC3)c3cc(OC)c(OC)cc3C(=O)N2C)cc1 (stereo unspecified) | 1 | -0.52 | 4 | i | 31*
O=C(O)COc1c(Cl)cc(/C=C2/NC(=O)NC2=O)cc1Br | 0 | -0.83 | 9 | i | -31
CCN(CC)CCNC(=O)c1cccc(NC(=O)C(=O)c2cc(Br)ccc2NC(C)=O)c1 | 0 | 0.13 | 1 | + | 3
Cc1cccc(OCCN2CSC(=S)N(C)C2)c1 | -7 | -0.88 | -1 | + | -13
CCOC(=O)c1c(-c2ccccc2)csc1NC(=O)/C(C#N)=C/c1ccc(OC)c(OC)c1 | 3 | 4.3 | 1 | + | -3
Cc1ccc(S(=O)(=O)ON2C(=O)c3ccccc3C2=O)c(C)c1 | 1 | -4.8* | 0 | i | 10
CCc1ccc(NC(=O)C(CC)Sc2nc3cc4c(cc3c(=O)n2Cc2ccco2)OCO4)cc1 (stereo unspecified) | 2 | -0.45 | 1 | + | -10
CCOC(=O)C1CCN(C(=S)Nc2cc(C)ccc2C)CC1 | 1 | 0.4 | 0 | i | 98*
Cc1ccc2c(c1)C=CC(C)(C)S2=O (stereo unspecified) | 2 | 0.35 | 1 | i | 118*
Cc1ccc2c(c1)/C(=C/c1ccco1)C(=O)N2 | -1 | -1 | 73 | i | -12
Cc1cc(/C=C2\SC(=S)N(C)C2=O)c(C)n1-c1cccc(O)c1 | -4 | 3.2 | 18 | . | -64
CC1CCc2[nH]c3ccc(C(=O)NCCCOC(C)C)cc3c2C1 (stereo unspecified) | 2 | 0.0041 | 27 | i | -11
O=C(O)C1CCN(Cc2cccnc2)CC1 | 0 | -0.27 | 1 | i | -9
CCCOc1ccc(C(=O)C(CN2CCCC2)c2ccccc2)cc1 (stereo unspecified) | -20 | -3.4 | . | i | 5
CCOC(=O)/C(C#N)=C\c1ccc(OC)c(OC)c1 | 1 | -0.71 | 2 | i | -11
